Assay results pooled from the literature.
Each line is one published result; the experiments were not run side by side.
Target: Mitogen-activated protein kinase kinase kinase 11 (MAP3K11, Homo sapiens, UniProt Q16584)

CN(C)c1ncc(F)c(-c2cnn3ncccc23)n1 — remaining binding (binding; 1 µM): 88%
O=C(c1ccc(Nc2nccc(-c3cc4ccccc4s3)n2)cc1)N1CCC(N2CCCC2)CC1 — remaining binding (binding, competition with immobilised ligand; 1 µM): 57%
CN(C)c1nccc(-c2cnn3ncccc23)n1 — remaining binding (binding; 1 µM): 98%
Nc1ncc2c(n1)-c1c([nH]c3ccc(C#CC4CC4)cc13)CCCC2 — remaining binding (binding, competition with immobilised ligand; 1 µM): 97%
O=C(NCCCN1CCOCC1)c1ccc(Nc2ncc(Cl)c(-c3ccc(Cl)s3)n2)cc1 — remaining binding (binding, competition with immobilised ligand; 1 µM): 13%
O=C(Nc1ccc(Oc2ccc(F)cc2)cc1)N1CCc2ncccc2[C@H]1c1ccc(F)cc1 — remaining binding (cell-free assay, competition with immobilised ligand; 1 µM): 78%
CCN1CCN(Cc2ccc(C(=O)Nc3ccc(C)c(Oc4ccc5c(c4)CC(=O)N5)c3)cc2C(F)(F)F)CC1 — remaining binding (binding, competition with immobilised ligand; 1 µM): 100%
CC1CCCN1c1nccc(-c2cnn3ncccc23)n1 (centres unmarked) — remaining binding (binding; 1 µM): 100%
C[C@@H]1CN(c2cc(-c3nn(C)c4ccc(OC5(C)CC5)cc34)ncn2)C[C@H](C)O1 — remaining binding (cell-free assay, competition with immobilised ligand; 1 µM): 100%
Cc1cnn2ncc(-c3ccnc(N(C)C)n3)c2c1 — remaining binding (binding; 1 µM): 100%
FC(F)(F)Oc1cccc(-c2cnc3ccc(-c4ccncc4)nn23)c1 — remaining binding (cell-free assay, competition with immobilised ligand; 5 µM): 95%
N[C@H]1CCN(c2nccc(-c3cnn4ncccc34)n2)C1 — remaining binding (binding; 1 µM): 85%
C[C@H](c1cccc(C#N)c1)n1cc(Cl)cc(C(N)=O)c1=N — remaining binding (cell-free assay, competition with immobilised ligand; 1 µM): 100%
CNC(=O)[C@@H]1CC[C@@H](n2c(-c3ccc4cnccc4c3)nc3ccc(C(=O)NCc4cccc(C(N)=O)c4)cc32)C1 — remaining binding (binding, competition with immobilised ligand; 1 µM): 100%
CN1CCN(c2cnc3c(C4CCN(C(=O)c5ccc(OC(F)(F)F)cc5N)CC4)ncnc3c2)CC1 — remaining binding (cell-free assay, competition with immobilised ligand; 1 µM): 100%
O=C(NCC1CCOCC1)c1n[nH]cc1NC(=O)c1c(F)cccc1F — remaining binding (binding, competition with immobilised ligand; 1 µM): 100%
Cn1cc(Cl)c2c(Oc3c(F)cc(Nc4cc(Cl)nc(N)n4)cc3F)ccnc21 — remaining binding (cell-free assay, competition with immobilised ligand; 0.1 µM): 100%
CN(CCCC(F)(F)F)c1nccc(-c2cnn3ncccc23)n1 — remaining binding (binding; 1 µM): 75%
COc1cccc(CNC(=O)c2nc3scc(COCc4ccc(C(=O)O)cc4)c3c(=O)[nH]2)c1 — remaining binding (cell-free assay, competition with immobilised ligand; 1 µM): 100%
O=C(c1ccc(Nc2ncc(Cl)c(-c3cc4ccccc4s3)n2)cc1)N1CCC(N2CCCC2)CC1 — remaining binding (binding, competition with immobilised ligand; 1 µM): 11%
